Only some compounds are listed: those with a hit (about 1% of all), similar ones and a draw of the others.
pCIP destab = p/CIP-EGFP fusion destabilizers, primary screen, fluorescence, F442A cells; actives 0.01% (n = 290,000); Q05BA5; decrease of EGFP signal, % at 10 µM; 16 h; AID 1984, 2009;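 active = EGFP signal decrease of at least 30% at 10 µM or well 3 SD below plate mean, unless failing retest; inactive = the rest, including hits failing retest or dose response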
Arr AP2 block = inhibitors of beta-arrestin/AP2 binding, primary screen, biochemical, GPCR trafficking, flow cytometry. actives 0.31% (n = 340,000). beta-arrestin 1 C-terminal peptide binding to AP2 beta2-adaptin appendage (human). FITC-arrestin peptide / GST-AP2 beads; AP2 beta2 appendage carries R879A mutation. AID 504490, 2011. inhibition, % at 10 µM;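 active = inhibition above a set limit, near 3 SD of compounds lacking own fluorescence, cut at about 54% in these data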
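system = GST-tagged AP2 beta2-adaptin appendage (R879A) on 4 µm glutathione beads | reagent = FITC-labelled arrestin peptide probe, 50 nM final | schedule = compound with beads 12 min RT, then probe 1 h RT | signal = HyperCyt-sampled flow cytometry, FL1 channel, ex 488/em 535 nm | read-out = percent response from loss of bead-bound FITC fluorescence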
Hep lipid drop = inhibitors of hepatocyte lipid droplet formation, primary screen, imaging, high-throughput imaging, BODIPY stain | AML12 mouse hepatocytes, oleate lipid droplets | inhibition, % at 6.5 µM | actives 0.4% (n = 240,000);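 active = lipid droplet intensity inhibited by at least 50%, with more than 500 cells counted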
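System: AML12 hepatocytes (mouse). Probe or stimulus: oleic acid at 100 µM to induce lipid droplet formation. Times: overnight treatment with compound plus oleate. Detection: Image-based BODIPY and DAPI two-channel analysis. Evaluation: percent inhibition of filter-corrected integrated lipid droplet intensity per well.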
CTSL1 counter = Fasciola hepatica cathepsin L1 inhibitors, primary screen, counter-screen for PFM18AAP inhibitor project, biochemical, QFRET, fluorogenic peptide substrate | actives 0.49% (n = 300,000) | inhibition, % at 5.96 µM | recombinant F. hepatica cathepsin L1, Z-Leu-Arg-MCA fluorescence;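 active = inhibition above the mean of all tested compounds plus 3 SD, set per screening campaign, cut at about 17% in these data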
Hits are given with their value; - = inactive; . = no result shown.

SMILES | pCIP destab | Arr AP2 block | Hep lipid drop | CTSL1 counter
N#Cc1c(N2CCOCC2)nc(-c2ccco2)c2c1CCCC2 | - | - | . | 42
CCC(C(=O)NCc1ccc(C)o1)n1nc(C)c2c(C)n(-c3ccccc3)nc2c1=O (stereo not drawn) | - | - | - | -
CCOc1cc(/C=C(\C#N)C(=O)Nc2ccccc2[N+](=O)[O-])ccc1OCc1cccc2ccccc12 | 30.1 | . | - | .
CCOC(=O)/C(C#N)=N\Nc1cc(Cl)ccc1OC | - | - | - | 32
CNC(=O)CSc1nc(-c2ccccc2)c(-c2ccccc2)o1 | - | - | - | -
COc1ccc(C(=O)/C(C)=N/O)cc1OC | - | - | - | -
COc1cccc(NC(=O)CN(C)C(=O)c2ccc(-c3cccc(C(F)(F)F)c3)o2)c1 | . | - | . | -
COc1ccccc1N(C)S(=O)(=O)c1ccc(Cl)c(C(=O)N2CCC2)c1 | . | - | . | -
O=C(CNC(=O)c1ccco1)OC(C(=O)c1ccccc1)c1ccccc1 (stereo not drawn) | - | - | . | 19
Cc1ccc(N(NC(=O)C(O)(c2ccccc2)c2ccccc2)C(=O)CCl)cc1 | - | - | - | 81.3
O=C(Cn1nc(-c2cccc(Cl)c2)ccc1=O)Nc1cccnc1 | - | - | . | -
CC(C)[C@H](NC(=O)OCc1ccccc1)C(=O)NC(C=O)Cc1ccccc1 (stereo partly drawn) | . | - | . | 113
CCCN(CCC)c1nc(C#N)nc(N(CCC)CCC)n1 | - | - | - | 18
O=C(NNc1c2ccccc2nc2ccccc12)c1ccccc1O | - | - | - | -
COc1ccc(/C=N/Nc2nnc(Cc3ccc(OC)c(OC)c3)c(=O)[nH]2)cc1OC | - | - | - | -
O=C(c1ccc(Cl)cc1Cl)C1(n2cncn2)Oc2ccccc2C1O (stereo not drawn) | - | - | . | -
CCc1c(C)nc(SCC(=O)NNC(=O)Cc2ccc(OC)cc2)[nH]c1=O | - | - | - | 17.6
COc1cc(/C=C(/C#N)c2nc3ccccc3[nH]2)ccc1OCc1ccc(C(=O)O)o1 | - | - | . | 20
C/C(=N\NC(N)=S)C12CC3CC(CC(C3)C1)C2 | - | - | - | 18
Cc1cc(C(=O)CCl)c(C)n1CCc1ccccc1 | - | . | - | 16.8
COC(=O)c1c(NC(=O)C(=O)NCCCN2CCOCC2)sc2c1CCC2 | - | - | - | 23.3
CC(=O)c1ccccc1NS(=O)(=O)c1cccc2nsnc12 | - | - | - | -
CN(C)S(=O)(=O)N(CC(=O)N1CCOCC1)c1ccccc1 | - | - | . | -
O=C(NC(=S)Nc1ccccc1N1CCCC1)c1ccccc1Br | - | - | - | 23
C/C(=N\NC(N)=S)C1(C)CCCCC1 | - | - | . | 30
SMILES | pCIP destab | Arr AP2 block | Hep lipid drop | CTSL1 counter
COc1ccc2nc(N=NC3=C(O)CC(C)(C)CC3=O)sc2c1 | - | - | - | -
CCCCNC(=O)c1cn(CC)c2ccc(S(=O)(=O)N3CCCC3)cc2c1=O | - | - | - | -
Cc1cc(C(=O)NC2CCCCC2)c(C)n1-c1ccc(F)cc1 | - | - | - | -
CN(C)c1nc(C#N)nc(N(C)C)n1 | - | - | - | 26
CC(=O)CSc1nc2ccc(Nc3nc(N4CCOCC4)nc(N4CCOCC4)n3)cc2s1 | - | - | - | -
CCOCCCNC(=O)C1CCN(C(=O)Nc2ccc(C)cc2)CC1 | - | - | . | -
CN(C)C1=C(Cl)C(=O)N(c2ccc(Cl)c(Cl)c2)C1=O | - | - | - | 38
CC(=O)CS(=O)(=O)c1ccc(Oc2ccc(S(=O)(=O)CC(C)=O)cc2)cc1 | - | - | - | 24
Cn1c(=O)c2cc(NCc3ccccc3)nnc2n(C)c1=O | - | - | . | 57
COc1cc(OC)c(NC(=O)CC(=O)Nc2cc(Cl)c(OC)cc2OC)cc1Cl | - | - | - | -
CCOC(=O)C1=NNC2(c3ccc(Cl)cc3)C(=O)N(c3ccc(C)cc3)C(=O)C12 (stereo not drawn) | - | - | - | -
CC(C)(C)c1ccc(C2CC2C(=O)N/N=C\c2cc3ccccc3nc2Cl)cc1 (stereo not drawn) | - | - | . | -
Oc1ccc2ccccc2c1C=NC12CN3CCN(CN(C3)C1)C2 | - | - | . | 32
O=C(CCl)NN1C(=O)NC(c2ccccc2)(c2ccccc2)C1=O | - | - | - | 79.5
CCN(CC)c1ccc(/C=C(\C#N)C(=O)NCc2ccco2)cc1 | - | . | - | 23
O=C(c1cnn2ccccc12)N(Cc1ccco1)C1CCCC1 | - | - | . | 47
O=C(NC(=S)Nc1ccccc1N1CCCC1)c1ccco1 | - | - | - | 21
